Compounds with a hit are over-represented: about 1.2% of the library has one in this group of screens.
NSD2 inh = NSD2 (human) methyltransferase inhibition | NSD2 peptide methylation, AlphaScreen, 120 min | inhibition, % at 12.5 µM | actives 0.54% (n = 310,000); in the data active = inhibition above about 50%
RAD54 branch = blocks human RAD54 Holliday junction branch migration; FAM/BHQ fluorescence; AID 602329; inhibition, % at 10.4 µM; actives 0.14% (n = 360,000);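 active = mean normalized replicate activity at least 40 and at least half of replicates scoring 40 or more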;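 also: inhibitors cause a drop in the FAM fluorescence signal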
MLL AF4-AF9 inh = blocks AF4 peptide binding to human AF9. inhibition, % at 10 µM. AlphaScreen, biotin-AF4 peptide binding to FLAG-AF9. P42568. AID 651704. actives 0.47% (n = 350,000);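 active = every replicate reaching a set inhibition limit, whatever the replicate mean, cut at about 25% in these data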
RAD52 inh = blocks human RAD52 DNA annealing. recombinant RAD52 DNA annealing, FRET fluorescence. inhibition, % at 18.7 µM. actives 0.46% (n = 360,000). AID 651710;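 active = every replicate showing at least 50% inhibition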
Target sequence (P43351 whole entry, looked up): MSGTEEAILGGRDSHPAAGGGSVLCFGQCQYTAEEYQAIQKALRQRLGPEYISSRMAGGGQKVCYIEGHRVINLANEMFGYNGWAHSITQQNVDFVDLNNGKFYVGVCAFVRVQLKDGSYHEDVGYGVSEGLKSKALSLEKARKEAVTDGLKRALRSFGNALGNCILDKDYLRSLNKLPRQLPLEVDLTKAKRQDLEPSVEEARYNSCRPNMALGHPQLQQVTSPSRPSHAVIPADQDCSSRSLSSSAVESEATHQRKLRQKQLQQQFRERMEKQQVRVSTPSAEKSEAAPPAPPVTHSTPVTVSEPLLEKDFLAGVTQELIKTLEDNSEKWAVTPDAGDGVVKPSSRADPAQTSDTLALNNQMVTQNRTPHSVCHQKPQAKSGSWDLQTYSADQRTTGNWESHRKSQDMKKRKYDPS
FN deposit inh = fibronectin deposition inhibition | inhibition, % at 12.6 µM | actives 0.086% (n = 350,000) | AID 743247 | AH1F fibroblasts, Alexa488-fibronectin deposition fluorescence, overnight;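 active = mean inhibition across replicates of 30% or more, regardless of how many single replicates reach that level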
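test system = AH1F fibroblasts assembling fluorescent fibronectin matrix | quantity = 10000 AH1F cells per well | buffer or medium = DMEM plus 2% serum, read in PBS | doses = single dose, pinned | incubation = 1 h cell attachment, overnight exposure to compound and label | detection = fluorescence at 485 nm excitation, 525 nm emission | read-out basis = inhibition from reduced deposited-fibronectin fluorescence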
N-glyco inh = blocks N-linked glycosylation in D54 reporter cells. D54 ERlucT glycosylation luciferase reporter, 24 h; percent of 100 nM tunicamycin response. reporter increase, % at 12.5 µM. actives 0.23% (n = 360,000);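 active = mean luciferase reporter signal, scaled so untreated is 0 and the glycosylation-blocking control 100, at or above a set limit in every replicate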;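 also: luciferase carries N-glycosylation sites so blocking glycosylation raises the light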
A number is an active result; – = inactive; ? = inconclusive; · = no result shown; ! = not confirmed by another sample.

SMILES	NSD2 inh	RAD54 branch	MLL AF4-AF9 inh	RAD52 inh	FN deposit inh	N-glyco inh
COc1ccc(S(=O)(=O)N2[C@@H]3CNC[C@H]2C3c2ccc(-c3cccc(C)c3)cc2)cc1 (some centres undefined)	·	·	–	65!	–	·
Cc1[nH]c2ccccc2c1/C=N/Nc1nncn1N	–	·	–	–	–	–
C[C@H]1CN([C@@H](C)CO)C(=O)c2cc(NC(=O)NC3CCCCC3)ccc2O[C@H]1CN(C)Cc1ccccc1	·	–	32.6	–	·	·
Cc1ccc(S(=O)(=O)Nc2ccc(O)c3ncccc23)cc1	·	–	25.6	–	–	–
COc1ccc(/C=C(\C#N)C(=O)N=CN(C)C)cc1	–	·	–	–	–	–
c1cncc(-c2nc(N3CCCCCC3)c3ccccc3n2)c1	–	–	·	·	·	–
COc1ccc(-c2ccc(C3[C@H]4CNC[C@@H]3N4S(=O)(=O)c3cccc(C)c3)cc2)cc1 (some centres undefined)	·	·	–	–	–	·
CC(=O)c1ccc(NC(=O)C2(c3ccccc3)CC2(Cl)Cl)cc1 (centres undefined)	–	·	32.8	–	–	–
C[C@@H]1CN([C@@H](C)CO)C(=O)c2cc(NC(=O)Nc3ccc(F)cc3)ccc2O[C@@H](C)CCCCO[C@H]1CN(C)C(=O)CCCN(C)C	·	–	–	51.1	·	·
COc1ccccc1N1CCN(Cc2cn[nH]c2-c2ccc(F)cc2)CC1	–	–	53.1	–	–	–
CCCC(=O)Nc1ccc2c(c1)C(=O)N(C)[C@H]1CC[C@@H](CC(=O)NCCN3CCCCC3)O[C@H]1CO2	·	–	–	–	–	·
O=C(C[C@H]1CC[C@H](NS(=O)(=O)c2ccc(F)cc2)[C@H](CO)O1)NCc1ccc(Cl)c(Cl)c1	·	–	–	–	·	·
CCn1c2ccccc2c2cc(NC(=O)CNCc3ccccc3OC)ccc21	–	–	–	–	–	29.3
CCN(CC)c1ccc(NC(=O)CN(C)Cc2cccs2)cc1	–	–	27	–	–	–
S=C(NCC1CCCO1)Nc1ccc(Cl)cc1Cl (centres undefined)	–	–	·	·	30	–
Fc1cccc(CN2[C@@H]3CNC[C@H]2C3c2ccc(-c3ccncc3)cc2)c1 (some centres undefined)	·	·	30.3!	65.2!	–	·
C[C@H](CO)N1C[C@H](C)[C@H](CN(C)S(=O)(=O)c2cccs2)Oc2ccc(NC(=O)Cn3cnnn3)cc2C1=O	·	–	–	–	–	·
COc1ccc(C2CC(c3ccccc3O)=NN2C(=O)c2ccccc2)cc1OC (centres undefined)	–	–	41	–	–	–
O=C(Nc1ccccc1Cl)C1(c2ccccc2)CC1(Cl)Cl (centres undefined)	–	·	·	·	–	–
COc1ccc(OC)c(Nc2cc3ccccc3c(=O)[nH]2)c1	·	–	–	–	–	33
CNC[C@H]1OCCCC[C@H](C)Oc2ccc(NS(=O)(=O)c3ccc(C)cc3)cc2C(=O)N([C@H](C)CO)C[C@@H]1C	·	–	·	–	–	·
CN(C)C(=O)c1ccc(-c2ccc([C@@H]3[C@@H](CO)N4CCCCN(S(C)(=O)=O)C[C@H]34)cc2)cc1	·	–	30.4	–	·	·
Cc1ccc(N(CC(=O)NCc2ccco2)S(=O)(=O)c2ccccc2)cc1	–	–	·	·	30	–
CC(=O)C1=C(O)C(=O)N(c2ccc(C)cc2)C1c1ccc([N+](=O)[O-])cc1 (centres undefined)	–	·	–	–	–	–
O=C1C(Cl)=C(NCc2ccco2)C(=O)c2ccccc21	71	·	–	–	–	–
SMILES	NSD2 inh	RAD54 branch	MLL AF4-AF9 inh	RAD52 inh	FN deposit inh	N-glyco inh
C[C@@H]1CN([C@H](C)CO)C(=O)c2cc(N(C)C)ccc2O[C@@H](C)CCCCO[C@@H]1CN(C)Cc1ccc(C(F)(F)F)cc1	·	–	35	–	·	·
Cc1ccc(-c2nc3cnccn3c2Nc2ccc3c(c2)OCO3)cc1	·	–	–	–	–	–
N#Cc1ccc(-c2ccc(C3[C@H]4CNC[C@@H]3N4S(=O)(=O)c3ccc(-c4ccccc4)cc3)cc2)cc1 (some centres undefined)	·	·	–	82	–	·
Cc1ccccc1S(=O)(=O)N1C[C@@H]2N[C@H](C1)C2c1ccc(-c2ccc(C#N)cc2)cc1 (some centres undefined)	·	·	–	72.0!	–	·
C=C1N(C)c2cc([N+](=O)[O-])c(N)cc2C1(C)C	–	·	47.5	–	–	–
COc1ccc(/C=N/NC(=O)c2ccc(COc3ccccc3Cl)o2)cc1	–	–	·	–	·	–
CCOc1ccc(Nc2nc(N)nc(CSC(=S)N3CCN(c4ccccc4)CC3)n2)cc1	–	·	35.4	–	–	–
O=c1[nH]c(Nc2ccccc2)cc2ccccc12	82	·	·	·	·	–
C[C@H](CO)N1C[C@H](C)[C@H](CN(C)Cc2ccc3c(c2)OCO3)Oc2ccc(NC(=O)CCC(F)(F)F)cc2C1=O	·	–	–	–	–	·
O=C/C=C/c1ccc(-c2ccccc2)cc1	·	–	–	–	·	·
C[C@H](CO)N1C[C@H](C)[C@H](CN(C)S(=O)(=O)c2ccc(F)cc2)Oc2c(NC(=O)Nc3ccc4c(c3)OCO4)cccc2C1=O	·	–	–	–	·	·
NC(=O)CC(NC(=O)c1ccc(Br)cc1)c1ccc(N2CCCCCCC2)c([N+](=O)[O-])c1 (centres undefined)	·	–	–	–	–	43
CCCNC(=O)Nc1ccc2c(c1)C(=O)N(C)[C@@H]1CC[C@H](CC(=O)NCCCN(C)C)O[C@@H]1CO2	·	–	–	–	–	·
O=S(=O)(N[C@@H]1CCCN(Cc2cccc(OCCO)c2)C1)c1ccc2ccccc2c1	·	–	–	–	·	·
C[C@@H]1CN([C@H](C)CO)C(=O)Cc2cc(NC(=O)c3ccncc3)ccc2O[C@H]1CN(C)S(=O)(=O)c1ccccc1	·	–	–	–	–	·
CN1CCCCN2[C@@H](CO)[C@@H](c3ccc(C#Cc4ccccc4F)cc3)[C@@H]2C1	·	–	–	70.8	·	·
C[C@H]1CN(C)C(=O)c2cccc(N)c2O[C@@H]1CN(C)C(=O)OC(C)(C)C	·	·	·	·	–	·
CN(C)c1ccc2c(c1)[C@@H]1C[C@H](CC(=O)NCCN3CCCCC3)O[C@H](CO)[C@@H]1O2	·	?	–	–	·	·
C[C@H]1CN([C@@H](C)CO)S(=O)(=O)c2ccc(C#Cc3ccccc3)cc2O[C@H]1CN(C)C(=O)CN(C)C	·	–	–	70	–	·

Screening results as filed in PubChem BioAssay.
